The results in this text go back to ChEMBL document CHEMBL5096236, “Development of Fluorinated Peptoid-Based Histone Deacetylase (HDAC) Inhibitors for Therapy-Resistant Acute Leukemia” (J Med Chem, 2022).

The target of assay [1] is Histone deacetylase 1 (Homo sapiens, UniProt Q13547). The assay is described as follows: Inhibition of recombinant human C-terminal FLAG/His-tagged HDAC1 (1 to 482 residues) expressed in Sf9 insect cells using Z-Lys(Ac)-AMC as fluorogenic substrate incubated for 90 mins by microplate reader analysis.
Assay [2] has as its target T1, Protein deacetylase HDAC6 (Homo sapiens, UniProt Q9UBN7).
T1 sequence (Q9UBN7 whole entry): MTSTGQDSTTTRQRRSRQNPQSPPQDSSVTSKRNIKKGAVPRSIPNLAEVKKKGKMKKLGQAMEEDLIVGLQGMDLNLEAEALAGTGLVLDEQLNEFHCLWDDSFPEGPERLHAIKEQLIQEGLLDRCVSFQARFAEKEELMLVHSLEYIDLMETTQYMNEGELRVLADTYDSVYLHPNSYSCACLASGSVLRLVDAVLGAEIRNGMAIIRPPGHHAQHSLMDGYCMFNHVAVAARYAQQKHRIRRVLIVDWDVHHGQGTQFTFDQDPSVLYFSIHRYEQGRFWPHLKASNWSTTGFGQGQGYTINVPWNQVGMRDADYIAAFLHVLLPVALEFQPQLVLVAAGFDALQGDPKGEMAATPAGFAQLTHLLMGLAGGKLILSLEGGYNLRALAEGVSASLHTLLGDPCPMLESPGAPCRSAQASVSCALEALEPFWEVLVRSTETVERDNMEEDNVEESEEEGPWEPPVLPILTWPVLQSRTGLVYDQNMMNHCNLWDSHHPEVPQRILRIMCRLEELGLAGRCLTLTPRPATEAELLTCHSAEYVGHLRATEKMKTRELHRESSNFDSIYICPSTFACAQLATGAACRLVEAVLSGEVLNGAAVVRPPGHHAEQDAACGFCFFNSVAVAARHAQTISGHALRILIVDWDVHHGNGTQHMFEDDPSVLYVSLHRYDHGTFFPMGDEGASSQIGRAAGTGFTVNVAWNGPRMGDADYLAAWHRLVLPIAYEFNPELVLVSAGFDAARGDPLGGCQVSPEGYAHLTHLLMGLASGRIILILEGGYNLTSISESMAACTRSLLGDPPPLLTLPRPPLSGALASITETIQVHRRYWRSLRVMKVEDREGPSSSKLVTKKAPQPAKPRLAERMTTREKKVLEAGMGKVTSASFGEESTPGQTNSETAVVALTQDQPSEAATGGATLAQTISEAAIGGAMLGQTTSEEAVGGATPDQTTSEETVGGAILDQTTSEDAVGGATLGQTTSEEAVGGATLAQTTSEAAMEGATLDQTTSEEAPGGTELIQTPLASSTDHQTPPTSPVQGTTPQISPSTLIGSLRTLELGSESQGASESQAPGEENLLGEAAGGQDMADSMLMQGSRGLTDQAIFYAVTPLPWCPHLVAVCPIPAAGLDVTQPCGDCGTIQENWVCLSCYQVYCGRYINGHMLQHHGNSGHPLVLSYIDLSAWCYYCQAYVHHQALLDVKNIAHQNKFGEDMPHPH
Put plainly: Inhibition of recombinant human N-terminal GST-tagged HDAC6 (1 to 1215 residues) expressed in Sf9 insect cells using Z-Lys(Ac)-AMC as fluorogenic substrate incubated for 90 mins by microplate reader analysis.

Assay [3] deals with T2, Histone deacetylase (Homo sapiens) (UniProt Q13547+O15379+Q9UBN7+Q92769+Q9UQL6+Q8WUI4+Q9BY41+Q96DB2+P56524+Q9UKV0+Q969S8). The assay is described as follows: Inhibition of HDAC in human HL-60 cells assessed as increase in alpha tubulin acetylation at 6 to 36 uM incubated for 24 hrs by immunoblot analysis. The class given is cell-based. Conditions: dose 6-36 µM.
Assay [4] concerns the target Histone deacetylase 2 (Homo sapiens, UniProt Q92769). Put plainly: Inhibition of recombinant human C-terminal FLAG-tagged HDAC2 (1 to 488 residues) expressed in Sf9 insect cells using Z-Lys(Ac)-AMC as fluorogenic substrate incubated for 90 mins by microplate reader analysis. The essentials:
(§1)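 Compound incubated with ZMAL (Z-Lys(Ac)-AMC; 21.43 μM solution) and enzyme at 37 °C for 90 min. Trypsin (0.4 mg/mL) added, 30 min at 37 °C. […] Duplicates, ≥2 independent experiments. SI = IC50 (HDAC2 or 3)/IC50 (HDAC6).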

Assay [5] concerns HAL-01. Put plainly: cells. The class given is functional, cell-based. Conditions: Homo sapiens, HAL-01, 72 h.
Assay [6] deals with Histone deacetylase 4 (Homo sapiens, UniProt P56524). Put plainly: Inhibition of recombinant human N-terminal GST-tagged/C-terminal His-tagged HDAC4 (627 to 1084 residues) expressed in baculovirus infected Sf9 insect cells using Boc-Lys (trifluoroacetyl)-AMC as substrate incubated for 90 mins by microplate reader analysis. The essentials: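 HDAC4 enzyme in Tris-HCl pH 8.0 buffer with NaCl, KCl, MgCl₂ and 0.1 mg/mL BSA, max. 1% DMSO. Trypsin (1.0 mg/mL) added, 30 min. Three-parameter log(inhibitor) fit. Duplicates, ≥2 experiments, mean ± SD. SI = IC50 HDAC4/IC50 HDAC6.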

The subject of assay [7] is HL-60. Put plainly: Induction of apoptosis in human HL-60 cells assessed as increase in total apoptotic cells at 1 to 5 uM incubated for 48 hrs by annexin V and propidium iodide staining based flow cytometry analysis. The class given is functional, cell-based. Conditions: dose 1-5 µM. The essentials: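 HL60 cells (RPMI 1640 GlutaMax, 10-20% FCS, 37°C, 5% CO₂) exposed to compound or control at 1 or 5 μM for 48 h, then stained with annexin V and propidium iodide and analysed by flow cytometry; n=3.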
A general note: Flow cytometry measures light scatter and fluorescence of single cells or particles in a stream.

The target in assay [8] is Histone deacetylase 3/Nuclear receptor corepressor 2 (HDAC3/NCoR2) (Homo sapiens, UniProt O15379). The assay is described as follows: Inhibition of C-terminal His-tagged recombinant human HDAC3 (1 to 428 residues)/N-terminal GST-tagged recombinant human NCoR2 (395 to 489 residues) co-expressed in Sf9 cells using Z-Lys(Ac)-AMC as fluorogenic substrate incubated for 90 mins by microplate reader analysis. Summed up: as §1

The test system of assay [9] is Jurkat. The assay is described as follows: cells. The class given is functional, cell-based. Conditions: Homo sapiens, 72 h.
The test system of assay [10] is HL-60. The assay is described as follows: cells. The class given is functional, cell-based. Conditions: Homo sapiens, HL-60, 72 h.
The subject of assay [11] is MOLM-13. The assay is described as follows: Synergistic cytotoxicity against human MOLM-13 cells assessed as increase in synergy score at 0.1 to 2 uM incubated for 72 hrs in presence of […] inhibitor, decitabine by CellTiter-Glo luminescent assay. Particulars: dose 0.1-2 µM. The class given is functional, cell-based. Summed up:
(§2)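 AML cells treated 72 h in an 8×8 dose matrix: compound 0.1–2 μM and decitabine 0.25–10 μM, logarithmically spaced. Viability by CellTiter-Glo luminescence. Synergy scored with the ZIP model in SynergyFinder.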
(In ATP-based viability assays light output follows the ATP content of the culture.)

In assay [12] the test system is HL-60. Put plainly: Synergistic cytotoxicity against human HL-60 cells assessed as increase in synergy score at 0.1 to 2 uM incubated for 72 hrs in presence of DNA methyltransferase inhibitor, decitabine by CellTiter-Glo luminescent assay. The class given is functional, cell-based. Particulars: dose 0.1-2 µM. The essentials:
as §2

The target of assay [13] is T2, Histone deacetylase (Homo sapiens). The assay is described as follows: Inhibition of HDAC in human HL-60 cells assessed as increase in Ac-H3 levels at 0.15 uM incubated for 24 hrs in presence of DNA methyltransferase inhibitor, decitabine by immunoblot analysis. The class given is cell-based. The essentials:
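HL60 cells treated for 24 h with compound alone or combined with decitabine at indicated concentrations. Acetylated H3 detected by immunoblotting.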

Assay [14] has the same target. The assay is described as follows: Inhibition of HDAC in human HL-60 cells assessed as increase in alpha tubulin acetylation incubated for 24 hrs by immunoblot analysis. The class given is cell-based. Particulars: dose lower […], dose upper 296.0 nM, DDE = dose-dependent effect. For orientation: In western blotting, separated proteins are transferred to a membrane and probed.

Assay [15] has the same target. Put plainly: Inhibition of HDAC in human HL-60 cells assessed as increase in Ac-H3 levels incubated for 24 hrs by immunoblot analysis. The class given is cell-based. Conditions: dose lower […], dose upper 296.0 nM, DDE = dose-dependent effect.

Active and inactive are the calls of the source. No cut-off for these calls is given here.

Sequence of Histone deacetylase 1 (Q13547 whole entry, the tested form may be a part): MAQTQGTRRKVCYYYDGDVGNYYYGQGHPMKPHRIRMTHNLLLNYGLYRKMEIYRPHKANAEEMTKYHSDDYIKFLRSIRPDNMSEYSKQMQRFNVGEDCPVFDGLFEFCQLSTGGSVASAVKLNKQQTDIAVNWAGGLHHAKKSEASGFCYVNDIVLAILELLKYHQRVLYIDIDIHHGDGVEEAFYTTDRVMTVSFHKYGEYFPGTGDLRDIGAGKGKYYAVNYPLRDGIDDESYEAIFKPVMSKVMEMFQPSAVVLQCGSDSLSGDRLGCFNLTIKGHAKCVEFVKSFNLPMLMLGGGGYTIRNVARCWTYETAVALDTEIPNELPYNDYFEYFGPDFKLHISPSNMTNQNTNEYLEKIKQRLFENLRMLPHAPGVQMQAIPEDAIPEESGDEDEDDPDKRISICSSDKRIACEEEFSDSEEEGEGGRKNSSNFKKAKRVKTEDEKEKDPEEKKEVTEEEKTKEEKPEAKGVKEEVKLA
Sequence of Histone deacetylase 2 (Q92769 whole entry, the tested form may be a part): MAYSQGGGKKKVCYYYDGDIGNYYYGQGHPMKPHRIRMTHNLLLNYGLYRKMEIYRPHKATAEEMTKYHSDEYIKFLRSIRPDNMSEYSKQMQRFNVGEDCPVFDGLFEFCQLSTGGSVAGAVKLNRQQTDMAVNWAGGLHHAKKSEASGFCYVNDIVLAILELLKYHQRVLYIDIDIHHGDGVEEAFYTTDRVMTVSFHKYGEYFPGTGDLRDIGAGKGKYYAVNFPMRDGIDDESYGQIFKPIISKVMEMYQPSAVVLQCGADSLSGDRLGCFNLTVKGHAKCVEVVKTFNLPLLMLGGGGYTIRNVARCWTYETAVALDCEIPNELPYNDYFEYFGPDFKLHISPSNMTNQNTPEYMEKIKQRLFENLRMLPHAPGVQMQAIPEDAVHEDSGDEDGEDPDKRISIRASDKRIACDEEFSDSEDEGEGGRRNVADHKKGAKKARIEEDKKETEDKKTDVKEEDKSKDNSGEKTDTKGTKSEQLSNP
Sequence of Histone deacetylase 3/Nuclear receptor corepressor 2 (HDAC3/NCoR2) (O15379 whole entry, the tested form may be a part): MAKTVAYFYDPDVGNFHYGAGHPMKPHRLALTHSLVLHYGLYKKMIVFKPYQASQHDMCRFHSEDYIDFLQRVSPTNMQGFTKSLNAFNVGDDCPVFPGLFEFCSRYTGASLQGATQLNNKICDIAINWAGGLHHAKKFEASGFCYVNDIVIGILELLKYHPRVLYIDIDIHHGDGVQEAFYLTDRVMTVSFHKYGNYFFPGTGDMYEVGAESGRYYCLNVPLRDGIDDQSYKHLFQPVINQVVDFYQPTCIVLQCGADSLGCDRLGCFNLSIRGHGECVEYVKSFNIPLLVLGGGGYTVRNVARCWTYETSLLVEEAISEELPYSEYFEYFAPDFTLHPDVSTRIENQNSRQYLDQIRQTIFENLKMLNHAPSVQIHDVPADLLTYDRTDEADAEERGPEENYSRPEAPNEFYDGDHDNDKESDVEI
Sequence of Histone deacetylase 3/Nuclear receptor corepressor 2 (HDAC3/NCoR2) (Q9Y618 whole entry, further chain, the tested form may be a part): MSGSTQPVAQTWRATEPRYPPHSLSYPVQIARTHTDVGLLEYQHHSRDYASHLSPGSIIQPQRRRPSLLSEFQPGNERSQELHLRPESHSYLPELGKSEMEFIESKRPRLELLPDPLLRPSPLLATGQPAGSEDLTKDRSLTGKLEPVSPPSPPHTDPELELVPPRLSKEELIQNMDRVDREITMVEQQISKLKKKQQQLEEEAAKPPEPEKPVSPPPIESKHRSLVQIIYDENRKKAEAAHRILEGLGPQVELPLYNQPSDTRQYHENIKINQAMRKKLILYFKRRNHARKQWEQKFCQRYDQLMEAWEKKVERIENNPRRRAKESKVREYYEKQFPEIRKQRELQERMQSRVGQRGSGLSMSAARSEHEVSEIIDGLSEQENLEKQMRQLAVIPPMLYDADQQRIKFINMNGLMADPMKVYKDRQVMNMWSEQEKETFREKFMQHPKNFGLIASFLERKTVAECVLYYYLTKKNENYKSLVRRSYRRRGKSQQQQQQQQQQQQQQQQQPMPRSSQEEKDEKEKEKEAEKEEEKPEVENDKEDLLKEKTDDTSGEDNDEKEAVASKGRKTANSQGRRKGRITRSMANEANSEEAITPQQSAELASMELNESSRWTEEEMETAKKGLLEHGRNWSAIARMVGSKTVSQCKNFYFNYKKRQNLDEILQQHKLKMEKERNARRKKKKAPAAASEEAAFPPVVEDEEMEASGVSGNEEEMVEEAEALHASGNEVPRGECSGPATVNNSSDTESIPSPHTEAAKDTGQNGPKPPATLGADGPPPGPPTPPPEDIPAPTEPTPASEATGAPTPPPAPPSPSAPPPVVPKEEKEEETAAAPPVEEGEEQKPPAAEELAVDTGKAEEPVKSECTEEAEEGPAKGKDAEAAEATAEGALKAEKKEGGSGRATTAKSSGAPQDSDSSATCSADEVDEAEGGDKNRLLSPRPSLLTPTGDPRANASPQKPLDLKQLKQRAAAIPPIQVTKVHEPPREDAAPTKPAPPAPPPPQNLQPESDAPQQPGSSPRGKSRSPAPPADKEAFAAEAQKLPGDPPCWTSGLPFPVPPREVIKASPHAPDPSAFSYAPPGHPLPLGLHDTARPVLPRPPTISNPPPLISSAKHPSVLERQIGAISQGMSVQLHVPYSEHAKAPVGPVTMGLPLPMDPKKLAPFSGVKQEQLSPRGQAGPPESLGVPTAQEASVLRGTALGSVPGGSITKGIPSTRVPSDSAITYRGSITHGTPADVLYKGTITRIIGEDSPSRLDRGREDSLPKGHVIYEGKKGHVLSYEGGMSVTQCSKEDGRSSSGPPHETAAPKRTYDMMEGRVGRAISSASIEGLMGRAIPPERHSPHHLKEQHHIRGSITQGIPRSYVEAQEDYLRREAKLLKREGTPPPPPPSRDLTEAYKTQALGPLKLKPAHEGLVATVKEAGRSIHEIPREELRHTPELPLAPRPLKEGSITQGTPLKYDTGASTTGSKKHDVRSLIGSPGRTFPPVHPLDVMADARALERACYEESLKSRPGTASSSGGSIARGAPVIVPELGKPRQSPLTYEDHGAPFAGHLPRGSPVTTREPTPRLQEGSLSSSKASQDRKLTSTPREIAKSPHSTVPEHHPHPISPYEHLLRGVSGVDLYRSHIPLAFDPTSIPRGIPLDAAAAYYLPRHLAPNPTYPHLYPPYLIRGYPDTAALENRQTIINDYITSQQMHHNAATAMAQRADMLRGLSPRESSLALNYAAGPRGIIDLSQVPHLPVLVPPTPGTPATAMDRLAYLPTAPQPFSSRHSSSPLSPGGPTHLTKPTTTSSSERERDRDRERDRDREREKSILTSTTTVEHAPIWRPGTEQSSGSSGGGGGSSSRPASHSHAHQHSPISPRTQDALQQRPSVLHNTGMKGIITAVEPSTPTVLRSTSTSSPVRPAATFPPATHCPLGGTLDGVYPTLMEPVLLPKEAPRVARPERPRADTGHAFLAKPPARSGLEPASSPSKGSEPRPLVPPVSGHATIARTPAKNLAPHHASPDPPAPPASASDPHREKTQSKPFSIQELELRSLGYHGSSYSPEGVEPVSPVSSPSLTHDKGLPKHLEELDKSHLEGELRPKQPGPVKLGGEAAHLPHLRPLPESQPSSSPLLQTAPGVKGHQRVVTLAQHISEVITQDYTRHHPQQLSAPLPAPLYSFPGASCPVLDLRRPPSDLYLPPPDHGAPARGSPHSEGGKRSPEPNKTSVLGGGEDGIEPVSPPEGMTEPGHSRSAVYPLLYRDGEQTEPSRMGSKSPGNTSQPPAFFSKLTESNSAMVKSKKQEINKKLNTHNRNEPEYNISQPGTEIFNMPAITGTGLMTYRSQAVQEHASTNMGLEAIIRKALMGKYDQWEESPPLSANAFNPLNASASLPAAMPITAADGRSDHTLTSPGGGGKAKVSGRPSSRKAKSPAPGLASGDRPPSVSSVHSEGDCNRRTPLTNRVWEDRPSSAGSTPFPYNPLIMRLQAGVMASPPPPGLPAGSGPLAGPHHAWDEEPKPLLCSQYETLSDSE
Sequence of Histone deacetylase 4 (P56524 whole entry, the tested form may be a part): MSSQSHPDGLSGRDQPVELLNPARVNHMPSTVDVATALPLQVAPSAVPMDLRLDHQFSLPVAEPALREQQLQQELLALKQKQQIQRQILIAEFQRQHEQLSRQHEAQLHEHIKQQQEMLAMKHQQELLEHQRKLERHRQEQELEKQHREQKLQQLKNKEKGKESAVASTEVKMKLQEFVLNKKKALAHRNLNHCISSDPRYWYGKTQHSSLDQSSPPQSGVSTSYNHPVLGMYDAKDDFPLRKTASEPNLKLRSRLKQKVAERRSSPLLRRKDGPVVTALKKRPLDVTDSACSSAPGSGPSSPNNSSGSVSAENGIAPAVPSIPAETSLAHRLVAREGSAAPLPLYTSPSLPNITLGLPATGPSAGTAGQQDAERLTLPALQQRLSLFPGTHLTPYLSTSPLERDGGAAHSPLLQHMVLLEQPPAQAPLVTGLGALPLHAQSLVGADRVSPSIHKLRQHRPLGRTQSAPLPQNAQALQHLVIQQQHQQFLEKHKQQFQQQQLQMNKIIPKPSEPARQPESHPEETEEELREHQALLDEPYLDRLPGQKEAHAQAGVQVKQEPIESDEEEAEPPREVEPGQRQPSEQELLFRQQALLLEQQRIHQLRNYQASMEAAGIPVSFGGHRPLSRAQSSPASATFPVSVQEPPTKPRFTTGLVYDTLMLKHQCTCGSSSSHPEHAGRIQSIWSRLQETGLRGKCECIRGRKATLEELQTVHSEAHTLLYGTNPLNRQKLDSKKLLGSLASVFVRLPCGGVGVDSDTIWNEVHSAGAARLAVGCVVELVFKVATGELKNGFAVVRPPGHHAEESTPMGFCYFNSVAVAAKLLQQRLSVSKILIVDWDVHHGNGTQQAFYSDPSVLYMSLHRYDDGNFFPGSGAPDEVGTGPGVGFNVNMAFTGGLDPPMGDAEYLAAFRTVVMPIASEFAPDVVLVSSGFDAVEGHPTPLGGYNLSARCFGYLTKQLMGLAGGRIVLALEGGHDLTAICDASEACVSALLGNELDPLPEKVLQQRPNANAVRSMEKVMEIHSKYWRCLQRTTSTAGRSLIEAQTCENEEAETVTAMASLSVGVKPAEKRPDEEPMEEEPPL

In general, IC50 refers to the concentration that inhibits the measured activity by half. As for `CC(C)(C)NC(=O)CN(Cc1ccc(C(=O)NO)cc1F)C(=O)c1ccccc1Cl`, the IC50 came to 3470 nM in assay [1] and 21 nM in assay [2].

Turning to `CC(C)c1ccccc1C(=O)N(CC(=O)NC(C)(C)C)Cc1ccc(C(=O)NO)cc1F`, the inhibition result in assay [3] is “Active”. For the same compound, the IC50 is 4480 nM in [4]; above 25000 nM in assay [5]; 8010 nM in assay [1]; above 10000 nM in [6]; 8350 nM in assay [8]; above 25000 nM in assay [9]. The result in assay [7] was Active.

As for `Cc1cc(C)cc(C(=O)N(CC(=O)NC2CCCCC2)Cc2ccc(C(=O)NO)cc2F)c1`, the IC50 in assay [2] was determined as 20 nM.

Consider `CC(C)(C)NC(=O)CN(Cc1ccc(C(=O)NO)cc1F)C(=O)c1ccccc1F`, for which the results for the IC50 in assay [1] and in [2] were 1180 nM and 26 nM, respectively.

`Cc1cc(C)cc(C(=O)N(CC(=O)NCc2ccccc2)Cc2ccc(C(=O)NO)cc2F)c1`: the IC50 in [5] stood at 2750 nM; in assay [1] it was 77 nM; in assay [10], 9150 nM; in assay [2] it was 13 nM; in [9] it was 6230 nM.

Regarding `CN(C)c1ccc(C(=O)N(CC(=O)NCc2ccccc2)Cc2ccc(C(=O)NO)cc2)cc1`, the IC50 in assay [1] amounted to 5 nM; in assay [2], 11 nM.

As to `O=C(NO)c1ccc(CC(=O)N(CCO)c2ccccc2)cc1`, the values for the IC50 in assay [5], in assay [10] and in [9] were 13900 nM, 11300 nM and 16100 nM, respectively.

Take `Cc1cc(C)cc(C(=O)N(CC(=O)NC2CCCCC2)Cc2ccc(C(=O)NO)cc2)c1`: the IC50 in [1] came out at 249 nM; in [2], 40 nM.

`COc1ccccc1C(=O)N(CC(=O)NC1CCCCC1)Cc1ccc(C(=O)NO)cc1F`: the IC50 in assay [5] was above 25000 nM; in [1], 1500 nM; in assay [2] it was 20 nM.

Take `O=C(CN(Cc1ccc(C(=O)NO)cc1F)C(=O)c1ccccc1C(F)(F)F)NC1CCCCC1`: the IC50 in [1] is 1450 nM; in assay [9] it was above 25000 nM.

With `Cc1ccccc1C(=O)N(CC(=O)NC(C)(C)C)Cc1ccc(C(=O)NO)cc1`, the values for the IC50 in assay [1] (sf9) and in assay [2] (sf9) were 2410 nM and 51 nM, respectively.

Turning to `CN(C)c1ccc(C(=O)N(CC(=O)NC2CCCCC2)Cc2ccc(C(=O)NO)cc2F)cc1`, the 50% inhibitory concentration (IC50) in assay [1] was determined as 66 nM; in assay [2] it was 16 nM.

Turning to `Cc1cc(C)cc(C(=O)N(CC(=O)NC(C)(C)C)Cc2ccc(C(=O)NO)cc2F)c1`, the results for the IC50 in assay [1] and in [2] were 573 nM and 24 nM, respectively.

With `CN(C)c1ccc(C(=O)N(CC(=O)NC(C)(C)C)Cc2ccc(C(=O)NO)cc2F)cc1`, the results for the IC50 in assay [1] and in [2] were 158 nM and 20 nM, respectively.

On to `COc1ccccc1C(=O)N(CC(=O)NC(C)(C)C)Cc1ccc(C(=O)NO)cc1F`, for which the IC50 in assay [5] was above 25000 nM; in assay [1], 1750 nM; in assay [2] it was 17 nM.

For `O=C(CN(Cc1ccc(C(=O)NO)cc1F)C(=O)c1ccccc1F)NC1CCCCC1`, in assay [2], the IC50 was determined as 18 nM.

In the case of `CN(C)c1ccc(C(=O)N(CC(=O)NCc2ccccc2)Cc2ccc(C(=O)NO)cc2F)cc1`, the concentration for half-maximal inhibition (IC50) was 14 nM in assay [4]; 14 nM in [4] (record 2); 375 nM in [5]; 13 nM in assay [1]; 218 nM in assay [10]; 21 nM in [8]. In addition, inhibition in [9] was half-maximal at 285 nM (IC50). Moreover, the outcome in assay [11], in assay [12] and in assay [7] was Active. For the same compound, the inhibition entry in [13] is “Active”. For the same compound, the inhibition result in [14] and in [15] was “Dde” throughout.

Consider `COc1ccccc1C(=O)N(CC(=O)NC(C)(C)C)Cc1ccc(C(=O)NO)cc1`, for which the values for the IC50 in [1] (sf9) and in [2] (sf9) were 3110 nM and 38 nM, respectively.

In the case of `Cc1ccccc1C(=O)N(CC(=O)NC(C)(C)C)Cc1ccc(C(=O)NO)cc1F`, the IC50 in assay [1] was determined as 1750 nM; in [2], 27 nM.

For the compound `Cc1ccccc1C(=O)N(CC(=O)NC1CCCCC1)Cc1ccc(C(=O)NO)cc1F`, the IC50 in assay [1] came out at 938 nM; in [2], 18 nM.

With `CC(C)(C)NC(=O)CN(Cc1ccc(C(=O)NO)cc1F)C(=O)c1ccccc1C(F)(F)F`, the IC50 is above 25000 nM in [5], 2330 nM in assay [1], 27 nM in [2] and above 25000 nM in assay [9].
